Activity calls are given as the source filed them. The rule behind the calls is not given here.
How the values were obtained:
[1] = test system: Mus musculus; test: Anticonvulsant activity in ip dosed albino CF1 mouse assessed as minimum drug concentration required for inhibition of maximal electroshock-induced seizure in half or more of mouse after 4 hrs by MES test; type: functional
Outline: (§1)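 Male CF-1 albino mice (18-25 g), groups of 4. Compound suspended in 0.5% methyl cellulose-water or PEG, given i.p. at 30, 100 and 300 mg/kg. Seizures induced by maximal electroshock (MES) or subcutaneous pentylenetetrazole (scPTZ), tested 0.5 and 4 h after dosing.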

[2] = test system: Mus musculus; test: Anticonvulsant activity in albino CF1 mouse assessed as inhibition of pentylenetetrazole-induced seizures in half or more of mouse at 300 mg/kg, ip after 4 hrs by scPTZ test; type: functional, organism-based; design: dose 300 mg/kg; outline: as §1
[3] = test system: Mus musculus; test: Neurotoxicity in ip dosed albino CF1 mouse assessed as minimum drug concentration required for motor impairment in half or more of mouse after 4 hrs by rotarod test; type: toxicity, organism-based; settings: in vivo
Outline: (§2)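 Motor impairment was tested on a rotorod in mice trained to stay on a rod of 3.2 cm diameter turning at 10 rev/min. Compound given i.p. at 30, 100 or 300 mg/kg, groups of 4, read at 0.5 and 4 h. Neurotoxicity was scored as failure to keep balance for at least 1 min in each of three trials. Value is the minimum dose affecting half or more of the animals.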

[4] = test system: Mus musculus; test: Anticonvulsant activity in ip dosed albino CF1 mouse assessed as minimum drug concentration required for inhibition of maximal electroshock-induced seizure in half or more of mouse after 0.5 hrs by MES test; type: functional; outline: as §1
[5] = test system: Rattus norvegicus; test: Sedative-hypnotic activity in phenobarbitone-activated albino Sprague-Dawley rat assessed as increase in sleeping time at 100 mg/kg pretreated for 30 mins before phenobarbitone sodium challenge relative to control; type: functional
Outline: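 Compound dissolved in PEG and given at 100 mg/kg to groups of six animals. Phenobarbitone sodium was injected 30 min later. Sleep duration was recorded in minutes (mean ± SEM) and expressed as % increase over a phenobarbitone-only control.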

[6] = test system: Mus musculus; test: Anticonvulsant activity in ip dosed albino CF1 mouse assessed as minimum drug concentration required for inhibition of pentylenetetrazole-induced seizures in half or more of mouse after 0.5 hrs by scPTZ test; type: functional; outline: as §1
[7] = test system: Mus musculus; test: Neurotoxicity in ip dosed albino CF1 mouse assessed as minimum drug concentration required for motor impairment in half or more of mouse after 0.5 hrs by rotarod test; type: toxicity, organism-based; settings: in vivo; outline: as §2
[8] = test system: Mus musculus; test: Anticonvulsant activity in albino CF1 mouse assessed as inhibition of pentylenetetrazole-induced seizures in half or more of mouse at 300 mg/kg, ip after 0.5 hrs by scPTZ test; type: functional, organism-based; design: dose 300 mg/kg; outline: as §1
[9] = test system: Mus musculus; test: Neurotoxicity in albino CF1 mouse assessed as motor impairment at 300 mg/kg, ip after 4 hrs by rotarod test; type: toxicity, organism-based; design: dose 300 mg/kg, route intraperitoneal; settings: in vivo; outline: as §2
[10] = test system: Mus musculus; test: Anticonvulsant activity in albino CF1 mouse assessed as minimum inhibition of maximal electroshock-induced seizure in half or more of mouse at 300 mg/kg, ip after 4 hrs by MES test; type: functional, organism-based; design: dose 300 mg/kg; outline: as §1
[11] = test system: Mus musculus; test: Anticonvulsant activity in albino CF1 mouse assessed as minimum inhibition of maximal electroshock-induced seizure in half or more of mouse at 300 mg/kg, ip after 0.5 hrs by MES test; type: functional, organism-based; design: dose 300 mg/kg; outline: as §1
[12] = test system: Mus musculus; test: Neurotoxicity in albino CF1 mouse assessed as motor impairment at 300 mg/kg, ip after 0.5 hrs by rotarod test; type: toxicity, organism-based; design: dose 300 mg/kg, route intraperitoneal; settings: in vivo; outline: as §2

For `CCOc1ccc(Nc2nsc(=O)n2-c2ccc(OCC)cc2)cc1`, which Activity [1] is on record?
The Activity was 300 mg/kg.

What about the Activity [2] of the same molecule?
Its Activity is “inactive”.

And the Activity [3]?
Its Activity is 300 mg/kg.

And the Activity [4]?
The Activity was 100 mg/kg.

And the Activity [5]?
Its Activity is 67.1%.

And the Activity [6]?
Its Activity is 300 mg/kg.

What about the Activity [7] of the same molecule?
The Activity was 300 mg/kg.

For `O=c1snc(Nc2ccc(F)cc2)n1-c1ccc(F)cc1`, which Activity [8] is on record?
The Activity was “inactive”.

And the Activity [2]?
The Activity was “inactive”.

And the Activity [9]?
Its Activity is “Non-toxic”.

And the Activity [4]?
Its Activity is 100 mg/kg.

What about the Activity [5] of the same molecule?
The Activity was 17.7%.

What about the Activity [7] of the same molecule?
Its Activity is 300 mg/kg.

And the Activity [10]?
The Activity was “inactive”.

With `NC(=O)N1c2ccccc2C=Cc2ccccc21` [CARBAMAZEPINE] as the molecule, how does the Activity [2] read?
Its Activity is “inactive”.

And the Activity [3]?
Its Activity is 300 mg/kg.

What about the Activity [4] of the same molecule?
Its Activity is 30 mg/kg.

What about the Activity [6] of the same molecule?
Its Activity is 100 mg/kg.

And the Activity [7]?
The Activity was 100 mg/kg.

And the Activity [10]?
The Activity was “inactive”.

Which results are given for `O=c1snc(Nc2cccnc2)n1-c1cccnc1`?
Activity [8]: inactive; Activity [2]: inactive; Activity [9]: Non-toxic; Activity [4]: 300 mg/kg; Activity [7]: 100 mg/kg; Activity [10]: inactive

How did the Activity [8] turn out when `O=c1snc(Nc2ccccn2)n1-c1ccccn1` was run?
The Activity was “inactive”.

And the Activity [2]?
The Activity was “inactive”.

What about the Activity [9] of the same molecule?
The Activity was “Non-toxic”.

What about the Activity [4] of the same molecule?
Its Activity is 300 mg/kg.

What about the Activity [7] of the same molecule?
Its Activity is 100 mg/kg.

And the Activity [10]?
The Activity was “inactive”.

Which results are given for `CCOc1ccc(Nc2nsc(Nc3ccc(OCC)cc3)n2)cc1`?
Activity [1]: 300 mg/kg; Activity [8]: inactive; Activity [2]: inactive; Activity [3]: 300 mg/kg; Activity [4]: 100 mg/kg; Activity [5]: 36.7%; Activity [7]: 300 mg/kg

What does the source list for `c1cnc(Nc2nsc(Nc3ncccn3)n2)nc1`?
Activity [8]: inactive; Activity [2]: inactive; Activity [11]: inactive; Activity [9]: Non-toxic; Activity [5]: 59.5%; Activity [7]: 300 mg/kg; Activity [10]: inactive

What does the source list for `c1cc(Nc2nsc(Nc3ccncc3)n2)ccn1`?
Activity [8]: inactive; Activity [2]: inactive; Activity [9]: Non-toxic; Activity [4]: 300 mg/kg; Activity [7]: 100 mg/kg; Activity [10]: inactive

For `c1ccc(Nc2nsc(Nc3ccccn3)n2)nc1`, which Activity [8] is on record?
Its Activity is “inactive”.

And the Activity [2]?
Its Activity is “inactive”.

And the Activity [9]?
Its Activity is “Non-toxic”.

And the Activity [4]?
Its Activity is 300 mg/kg.

And the Activity [7]?
The Activity was 100 mg/kg.

What about the Activity [10] of the same molecule?
The Activity was “inactive”.

For `O=c1snc(Nc2ccncc2)n1-c1ccncc1`, which Activity [8] is on record?
Its Activity is “inactive”.

What about the Activity [2] of the same molecule?
Its Activity is “inactive”.

And the Activity [9]?
The Activity was “Non-toxic”.

And the Activity [4]?
The Activity was 300 mg/kg.

What about the Activity [7] of the same molecule?
Its Activity is 100 mg/kg.

What about the Activity [10] of the same molecule?
The Activity was “inactive”.

With `O=c1snc(Nc2cccc3ccccc23)n1-c1cccc2ccccc12` as the molecule, how does the Activity [1] read?
Its Activity is 300 mg/kg.

And the Activity [8]?
The Activity was “inactive”.

And the Activity [2]?
Its Activity is “inactive”.

What about the Activity [9] of the same molecule?
The Activity was “Non-toxic”.

What about the Activity [4] of the same molecule?
Its Activity is 100 mg/kg.

And the Activity [5]?
The Activity was 16.4%.

And the Activity [7]?
The Activity was 300 mg/kg.

`c1ccc2c(Nc3nsc(Nc4cccc5ccccc45)n3)cccc2c1` was tested. Which Activity [1] did it give?
Its Activity is 300 mg/kg.

And the Activity [8]?
Its Activity is “inactive”.

And the Activity [2]?
Its Activity is “inactive”.

And the Activity [9]?
Its Activity is “Non-toxic”.

What about the Activity [4] of the same molecule?
The Activity was 100 mg/kg.

And the Activity [5]?
Its Activity is 22.7%.

What about the Activity [7] of the same molecule?
The Activity was 300 mg/kg.

Which results are given for `O=C1NC(=O)C(c2ccccc2)(c2ccccc2)N1` [PHENYTOIN]?
Activity [1]: 100 mg/kg; Activity [8]: inactive; Activity [2]: inactive; Activity [3]: 100 mg/kg; Activity [4]: 30 mg/kg; Activity [7]: 100 mg/kg

How did the Activity [8] turn out when `c1cncc(Nc2nsc(Nc3cccnc3)n2)c1` was run?
The Activity was “inactive”.

And the Activity [2]?
Its Activity is “inactive”.

And the Activity [9]?
Its Activity is “Non-toxic”.

What about the Activity [4] of the same molecule?
Its Activity is 300 mg/kg.

And the Activity [7]?
The Activity was 100 mg/kg.

And the Activity [10]?
The Activity was “inactive”.

How did the Activity [1] turn out when `Fc1ccc(Nc2nsc(Nc3ccc(F)cc3)n2)cc1` was run?
The Activity was 300 mg/kg.

What about the Activity [8] of the same molecule?
The Activity was “inactive”.

What about the Activity [2] of the same molecule?
Its Activity is “inactive”.

And the Activity [9]?
The Activity was “Non-toxic”.

And the Activity [4]?
The Activity was 100 mg/kg.

What about the Activity [7] of the same molecule?
The Activity was 100 mg/kg.

What does the source list for `O=c1snc(Nc2ncccn2)n1-c1ncccn1`?
Activity [8]: inactive; Activity [2]: inactive; Activity [9]: Non-toxic; Activity [12]: Non-toxic; Activity [4]: 300 mg/kg; Activity [10]: inactive

From ChEMBL document CHEMBL1138557, “Synthesis and anticonvulsant activity of some substituted 1,2,4-thiadiazoles” (Eur J Med Chem, 2009)
